Reference: ChEMBL document CHEMBL3526134, “Molecular mechanism of altered ezetimibe disposition in nonalcoholic steatohepatitis” (Drug Metab Dispos, 2012)
The source made the active and inactive calls. The rule behind the calls is not given here.

Assays:
[1] = Drug level in methionine and choline deficient fed Sprague-Dawley rat bile at 10 mg/kg, iv after 30 to 90 mins by LC-MS/MS method; assay type: ADME, organism-based; design: dose 10 mg/kg, route intravenous; settings: in vivo
Outline: (§1)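 Male SD rats (200-250 g) on MCD diet 8 weeks, urethane-anesthetized (1.2 g/kg i.p.), femoral vein/artery and bile duct cannulated, core temperature maintained. EZE 10 mg/kg i.v. via femoral vein in 10% ethanol/40% propylene glycol/30% PEG 400/20% water (n=3-5). Bile collected at 15-min intervals over 120 min; total EZE after β-glucuronidase (50°C, 60 min) and EZE by LC-MS/MS; glucuronide = total minus parent.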

[2] = Drug level in methionine and choline deficient fed Sprague-Dawley rat bile at 10 mg/kg, po after 120 mins by LC-MS/MS method; assay type: ADME, organism-based; design: dose 10 mg/kg, route oral; settings: in vivo, 2 h
Outline: (§2)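 Male SD rats (200-250 g) fed MCD diet 8 weeks, urethane-anesthetized with femoral and bile duct cannulae. EZE 10 mg/kg by oral gavage in 0.25% carboxymethylcellulose (n=3-5). Bile taken at 15-min intervals to 120 min; samples ±β-glucuronidase hydrolysis (50°C, 60 min), hydroxychalcone internal standard, LC-MS/MS on C18 gradient; glucuronide derived as total minus unconjugated EZE.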

[3] = Drug metabolism in methionine and choline deficient fed Sprague-Dawley rat bile assessed as ezetimibe glucuronide formation at 10 mg/kg, iv after 30 to 90 mins by LC-MS/MS method; assay type: ADME, organism-based; design: dose 10 mg/kg, route intravenous; settings: in vivo; outline: as §1
[4] = tested on: Plasma; experiment: Drug level in methionine and choline deficient fed Sprague-Dawley rat plasma at 10 mg/kg, iv after 120 mins by LC-MS/MS method; assay type: ADME, organism-based; design: dose 10 mg/kg, route intravenous; settings: in vivo, 2 h
Outline: (§3)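 MCD-diet (8 weeks) male SD rats under urethane, femoral artery/vein and bile duct cannulated; EZE 10 mg/kg i.v. bolus via femoral vein in ethanol/propylene glycol/PEG 400/water vehicle (n=3-5). Arterial plasma sampled from 2 to 120 min; 25 µL plasma analysed by LC-MS/MS with and without β-glucuronidase pre-hydrolysis; glucuronide calculated by difference. Mean ± SEM.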

[5] = Drug metabolism in methionine and choline deficient fed Sprague-Dawley rat urine assessed as ezetimibe glucuronide formation at 10 mg/kg, iv after 120 mins by LC-MS/MS method; assay type: ADME, organism-based; design: dose 10 mg/kg, route intravenous; settings: in vivo, 2 h
Outline: (§4)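 After 8 weeks MCD diet, male SD rats under urethane received EZE 10 mg/kg i.v. through femoral vein cannula (ethanol/propylene glycol/PEG 400/water vehicle; n=3-5). Terminal urine taken by bladder puncture at 120 min; EZE and β-glucuronidase-hydrolysed total EZE measured by LC-MS/MS; glucuronide by difference.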

[6] = Drug metabolism in methionine and choline deficient fed Sprague-Dawley rat urine assessed as ezetimibe glucuronide formation at 10 mg/kg, po after 120 mins by LC-MS/MS method; assay type: ADME, organism-based; design: dose 10 mg/kg, route oral; settings: in vivo, 2 h
Outline: (§5)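 MCD-fed (8 weeks) male SD rats, urethane-anesthetized and cannulated, dosed EZE 10 mg/kg by gavage in 0.25% carboxymethylcellulose (n=3-5). Urine collected by bladder puncture 120 min post-dose; parent and total EZE (after β-glucuronidase, 50°C, 60 min) by LC-MS/MS, glucuronide calculated as their difference.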

[7] = tested on: Plasma; experiment: Drug metabolism in methionine and choline deficient fed Sprague-Dawley rat plasma assessed as ezetimibe glucuronide formation at 10 mg/kg, po after 40 mins by LC-MS/MS method; assay type: ADME, organism-based; design: dose 10 mg/kg, route oral; settings: in vivo
Outline: (§6)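 Cannulated, urethane-anesthetized male SD rats after 8 weeks MCD diet given EZE 10 mg/kg orally in 0.25% carboxymethylcellulose (n=3-5). Plasma collected from 2 to 120 min post-dose; total EZE (after β-glucuronidase, 50°C 60 min) and parent EZE quantified by LC-MS/MS; glucuronide = total minus parent. Mean ± SEM.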

[8] = Drug metabolism in methionine and choline deficient fed Sprague-Dawley rat bile assessed as ezetimibe glucuronide formation at 10 mg/kg, po after 120 mins by LC-MS/MS method; assay type: ADME, organism-based; design: dose 10 mg/kg, route oral; settings: in vivo, 2 h; outline: as §2
[9] = Drug level in methionine and choline deficient fed Sprague-Dawley rat urine at 10 mg/kg, po after 120 mins by LC-MS/MS method; assay type: ADME, organism-based; design: dose 10 mg/kg, route oral; settings: in vivo, 2 h; outline: as §5
[10] = Drug level in methionine and choline deficient fed Sprague-Dawley rat urine at 10 mg/kg, iv after 120 mins by LC-MS/MS method; assay type: ADME, organism-based; design: dose 10 mg/kg, route intravenous; settings: in vivo, 2 h; outline: as §4
[11] = tested on: Plasma; experiment: Drug metabolism in methionine and choline deficient fed Sprague-Dawley rat plasma assessed as ezetimibe glucuronide formation at 10 mg/kg, iv after 120 mins by LC-MS/MS method; assay type: ADME, organism-based; design: dose 10 mg/kg, route intravenous; settings: in vivo, 2 h; outline: as §3
[12] = tested on: Plasma; experiment: Drug metabolism in methionine and choline deficient fed Sprague-Dawley rat plasma assessed as ezetimibe glucuronide formation at 10 mg/kg, po after 120 mins by LC-MS/MS method; assay type: ADME, organism-based; design: dose 10 mg/kg, route oral; settings: in vivo, 2 h; outline: as §6
[13] = tested on: Plasma; experiment: Drug level in methionine and choline deficient fed Sprague-Dawley rat plasma at 10 mg/kg, po after 120 mins by LC-MS/MS method; assay type: ADME, organism-based; design: dose 10 mg/kg, route oral; settings: in vivo, 2 h; outline: as §6
[14] = tested on: Rattus norvegicus; experiment: Effect on total bile acid levels in Sprague-Dawley rat nonalcoholic steatohepatitis model at 10 mg/kg, iv after 120 mins by spectrophotometry; assay type: functional, organism-based; design: dose 10 mg/kg
[15] = tested on: Plasma; experiment: Drug level in methionine and choline deficient fed Sprague-Dawley rat plasma at 10 mg/kg, po after 40 mins by LC-MS/MS method; assay type: ADME, organism-based; design: dose 10 mg/kg, route oral; settings: in vivo; outline: as §6
[16] = tested on: Rattus norvegicus; experiment: Effect on total bile acid levels in Sprague-Dawley rat nonalcoholic steatohepatitis model at 10 mg/kg, po after 120 mins by spectrophotometry; assay type: functional, organism-based; design: dose 10 mg/kg
[17] = tested on: Plasma; experiment: Drug metabolism in methionine and choline deficient fed Sprague-Dawley rat plasma assessed as ezetimibe glucuronide formation at 10 mg/kg, iv after 40 mins by LC-MS/MS method; assay type: ADME, organism-based; design: dose 10 mg/kg, route intravenous; settings: in vivo; outline: as §3
[18] = tested on: Plasma; experiment: Drug level in methionine and choline deficient fed Sprague-Dawley rat plasma at 10 mg/kg, iv after 40 mins by LC-MS/MS method; assay type: ADME, organism-based; design: dose 10 mg/kg, route intravenous; settings: in vivo; outline: as §3
[19] = Drug level in methionine and choline deficient fed Sprague-Dawley rat bile treated with ezetimibe at 10 mg/kg, iv after 30 to 90 mins by LC-MS/MS method; assay type: ADME, organism-based; design: dose 10 mg/kg, route intravenous; settings: in vivo; outline: as §1
[20] = Drug level in methionine and choline deficient fed Sprague-Dawley rat urine treated with ezetimibe at 10 mg/kg, iv after 120 mins by LC-MS/MS method; assay type: ADME, organism-based; design: dose 10 mg/kg, route intravenous; settings: in vivo, 2 h; outline: as §4

## O=C1[C@H](CC[C@H](O)c2ccc(F)cc2)[C@@H](c2ccc(O)cc2)N1c1ccc(F)cc1 [EZETIMIBE]
[1]
  Drug uptake: Not Active
[2]
  Drug uptake: Active
[3]
  Drug metabolism: metabolite_not_detected
[4]
  Drug uptake: Active
[5]
  Drug metabolism: metabolite_detected
[6]
  Drug metabolism: metabolite_detected
[7]
  Drug metabolism: metabolite_detected
[8]
  Drug metabolism: metabolite_detected
[9]
  Drug uptake: Active
[10]
  Drug uptake: Active
[11]
  Drug metabolism: metabolite_detected
[12]
  Drug metabolism: metabolite_detected
[13]
  Drug uptake: Active
[14]
  Activity: inactive
[15]
  Drug uptake: Active
[16]
  Activity: inactive
[17]
  Drug metabolism: metabolite_detected
[18]
  Drug uptake: Active

## O=C(O)[C@H]1O[C@@H](Oc2ccc([C@@H]3[C@@H](CC[C@H](O)c4ccc(F)cc4)C(=O)N3c3ccc(F)cc3)cc2)[C@H](O)[C@@H](O)[C@@H]1O
[19]
  Drug metabolism: metabolite_not_detected
[20]
  Drug metabolism: metabolite_detected
